From ChEMBL document CHEMBL1123412, “Thiopurine methyltransferase: structure-activity relationships for benzoic acid inhibitors and thiophenol substrates” (J Med Chem, 1986)

Tests used:
Assay type in all cases: tissue-based
[1] = substrate: Sc1ccc(Cl)cc1; experiment: (§1) Apparent binding constant for purified human kidney TPMT
Procedure, shortened: (§2)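 Enzyme purified >300-fold from human kidney (100000g supernatant, ammonium sulfate, DEAE-A25, Sephadex G-100). The thiophenol replaced 6-MP as methyl acceptor, with 25 μM [14C-methyl]AdoMet at pH 6.7 and 37 °C for 30 min. Stopped with borate pH 10, extracted, scintillation counted. Five or more concentrations near Km in triplicate, at least twice. Apparent Km by Wilkinson method, averaged.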

[2] = substrate: CC(=O)Nc1ccc(S)cc1; experiment: as §1; procedure, shortened: as §2
[3] = substrate: COc1cccc(S)c1; experiment: as §1; procedure, shortened: as §2
[4] = substrate: Fc1ccc(S)cc1; experiment: as §1; procedure, shortened: as §2
[5] = substrate: O=C(O)c1ccccc1S; experiment: as §1; procedure, shortened: as §2
[6] = substrate: Cc1ccc(S)cc1; experiment: as §1; procedure, shortened: as §2
[7] = substrate: Sc1ccccc1Br; experiment: as §1; procedure, shortened: as §2
[8] = substrate: COc1ccccc1S; experiment: as §1; procedure, shortened: as §2
[9] = substrate: Sc1cccc(Cl)c1; experiment: as §1; procedure, shortened: as §2
[10] = substrate: Sc1ccccc1; experiment: as §1; procedure, shortened: as §2
[11] = substrate: Sc1ccc(Br)cc1; experiment: as §1; procedure, shortened: as §2
[12] = substrate: Nc1ccccc1S; experiment: as §1; procedure, shortened: as §2
[13] = substrate: O=[N+]([O-])c1ccc(S)cc1; experiment: as §1; procedure, shortened: as §2
[14] = substrate: COc1ccc(S)cc1; experiment: as §1; procedure, shortened: as §2

B1: Thiopurine S-methyltransferase (Homo sapiens), P51580 (protein)
chain: MDGTRTSLDIEEYSDTEVQKNQVLTLEEWQDKWVNGKTAFHQEQGHQLLKKHLDTFLKGKSGLRVFFPLCGKAVEMKWFADRGHSVVGVEISELGIQEFFTEQNLSYSEEPITEIPGTKVFKSSSGNISLYCCSIFDLPRTNIGKFDMIWDRGALVAINPGDRKCYADTMFSLLGKKFQYLLCVLSYDPTKHPGPPFYVPHAEIERLFGKICNIRCLEKVDAFEERHKSWGIDCLFEKLYLLTEK
- Km [1]: 3.6 µM
- Km [2]: 2.1 µM
- Km [3]: 2.1 µM
- Km [4]: 5.6 µM
- Km [5]: 7.8 µM
- Km [6]: 5.9 µM
- Km [7]: 0.8 µM
- Km [8]: 2.6 µM
- Km [9]: 2.4 µM
- Km [10]: 3.9 µM
- Km [11]: 4.8 µM
- Km [12]: 2.5 µM
- Km [13]: 6.5 µM
- Km [14]: 3.2 µM
